Most compounds without a hit are left out; they make up all but 1.9% or so of the library.
MC4R antagonist = blocks human MC4R cAMP signaling. P32245. MC4R-expressing cells, MTII-stimulated cAMP, LANCE TR-FRET. inhibition, % at 6.5 µM. hit rate 0.48% among 360,000. AID 540295;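 active = inhibition above its plate's cutoff, the mean of tested wells on that plate plus 3 SD, cut at about 29% in these data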;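 note: 0% = Melanotan II alone and 100% = Melanotan II plus saturating MCL0020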
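system = U2OS cells with stable human MC4R expression | also added = Melanotan II challenge after compound preincubation | dosing = one concentration, 6.5 µM nominal | incubation = compound 30 min, challenge 1 h, detection 1 h | measured by = TR-FRET with Eu-cAMP and labeled anti-cAMP, 671 nm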
TLR4 MyD88 comp = inhibitors of human TLR4-MyD88 binding. inhibition, % at 8.4 µM. HeLa CL3-4 TLR4/MyD88 BLA complementation, FRET ratio. O00206+Q99836. hit rate 0.18% among 200,000; in the data active = inhibition above about 25%;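 note: 0% = vehicle and 100% = reference inhibitor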
MC4R ag barr = activates human MC4R beta-arrestin recruitment; P32245; U2OS MC4R beta-arrestin complementation, luminescence; percent of melanotan II response, DMSO zero; activation, % at 8.9 µM; hit rate 0.98% among 360,000;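 active = activation above a per-plate cutoff, the mean activation of sample wells on that plate plus 3 SD, cut at about 8% in these data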
NOD2 RIPK2 PPI = inhibitors of human NOD2-RIPK2 interaction. O43353. CHO BLA complementation NOD2-RIPK2, CCF4 ratio. inhibition, % at 4.98 µM. hit rate 0.38% among 360,000. AID 624267; in the data active = inhibition above about 21%;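 note: 0% = vehicle only and 100% = reference blocker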
NTR1 agonist = agonists of human neurotensin receptor NTR1. P30989. NTR1-U2OS beta-arrestin-GFP spot imaging, agonist mode. activation, % at 20 µM. hit rate 0.17% among 330,000;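 active = activation at or above 40% of the spot to cytoplasm intensity ratio, with at least 20 cells analyzed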;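 note: 0% = DMSO without peptide and 100% = 100 nM NTR1 peptide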
TLR9-MyD88 block = TLR9-MyD88 interaction inhibition; hit rate 0.21% among 340,000; inhibition, % at 4.98 µM; Q9NR96+Q99836; CHO BLA complementation TLR9-MyD88, CCF4 FRET ratio;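 active = inhibition above the mean over all tested compounds plus 3 SD, cut at about 21% in these data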;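 note: 0% = DMSO only wells and 100% = clavulanate BLA inhibitor control wells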
TLR4 MyD88 cnf = confirmation of human TLR4-MyD88 binding inhibitors; hit rate 50% among 350; shares compounds with TLR4 MyD88 comp; inhibition, % at 8.4 µM; HeLa CL3-4 BLA complementation, CCF4 FRET ratio;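 active = mean inhibition across three repeat runs above about 25% carried over from the earlier screen, limit read from the data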;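 note: plate controls were DMSO only for no effect and clavulanic acid blocking BLA at full dose for full effect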
BLA inhibitor ct = counter-screen for TLR4-MyD88 inhibitors: beta-lactamase reporter inhibitors | shares compounds with TLR4 MyD88 comp | HeLa BLA reporter, CCF4 FRET ratio | inhibition, % at 8.4 µM | hit rate 63% among 350 | AID 1237;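 active = mean inhibition over three repeats above about 26% taken from the earlier screen, limit read from the data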;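 note: HeLa cells stably expressing beta-lactamase reporter as counterscreen for TLR4-MyD88 inhibitors; 0% = DMSO and 100% = clavulanic acid full inhibition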
NTR1 ag confirm = confirmation of agonists of human NTR1; shares compounds with NTR1 agonist; NTR1-U2OS beta-arrestin-GFP translocation imaging; activation, % at 20 µM; hit rate 38% among 480; AID 504550;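 active = mean activation at 20 µM of at least 40%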;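 note: 0% = DMSO without peptide and 100% = 100 nM NTR1 peptide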
TLR9-MyD88 conf = confirmation of human TLR9-MyD88 binding inhibitors. hit rate 51% among 680. shares compounds with TLR9-MyD88 block. inhibition, % at 4.98 µM. CHO TLR9/MyD88 BLA complementation, CCF4 FRET ratio;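 active = mean inhibition across three repeats above about 21% taken from the earlier screen, limit read from the data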;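 note: blue over green emission ratio reports constitutive TLR9 MyD88 association via BLA complementation; 0% = DMSO vehicle wells and 100% = clavulanate BLA inhibitor wells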
BLA counter-1 = non-selective beta-lactamase inhibitors in TLR9-MyD88 counter-screen | inhibition, % at 4.98 µM | CHO-BLA cells, CCF4 FRET ratio, BLA reporter | shares compounds with TLR9-MyD88 block | hit rate 7% among 680;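 active = mean inhibition above a 50% cutoff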;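 note: counterscreen of TLR9-MyD88 hits on CMV-driven BLA in CHO-K1 cells; 0% = DMSO alone and 100% = clavulanate blocking BLA; higher means less blue over green ratio so more BLA blockade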
TLR9 CHO cytotox = counter-screen for TLR9-MyD88 inhibitors: cytotoxicity in CHO cells | luminescence | inhibition, % at 4.98 µM | hit rate 39% among 680 | shares compounds with TLR9-MyD88 block; in the data active = inhibition above about 11%
NOD2 RIPK2 conf = NOD2-RIPK2 interaction inhibition confirmed; AID 624370; inhibition, % at 4.98 µM; hit rate 70% among 1,200; CHO cells, NOD2-RIPK2 BLA complementation, CCF4 FRET; shares compounds with NOD2 RIPK2 PPI;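 active = mean inhibition across replicates above a set limit taken from the earlier primary screen, cut at about 21% in these data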;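 note: 0% = DMSO-only wells and the high end = clavulanate BLA-blocked wells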
BLA counter-2 = counter-screen for NOD2-RIPK2 interaction inhibitors: BLA reporter | shares compounds with NOD2 RIPK2 PPI | CHO BLA reporter, CCF4 FRET ratio, counterscreen | inhibition, % at 4.98 µM | hit rate 57% among 1,200;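 active = mean inhibition above the low-control mean inhibition plus three low-control SD, cut at about 11% in these data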;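 note: 0% = DMSO only wells and 100% = clavulanate high control wells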
* marks the source's active call; other numbers are inactive results; . = no result given.

SMILES	MC4R antagonist	TLR4 MyD88 comp	MC4R ag barr	NOD2 RIPK2 PPI	NTR1 agonist	TLR9-MyD88 block	TLR4 MyD88 cnf	BLA inhibitor ct	TLR9-MyD88 conf	BLA counter-1	TLR9 CHO cytotox	NOD2 RIPK2 conf	BLA counter-2	others
CCN1CCc2c(sc(NC(=O)Nc3ccc(Cl)c(Cl)c3)c2C(N)=O)C1	5	35*	-1	41*	.	48*	38*	60*	15	10	20*	24*	30*
CCOC(=O)CS(=O)(=O)c1nc(-c2ccccc2)cc(C(F)(F)F)n1	13	25*	-4	85*	2	30*	17	-18	30*	7	100*	85*	27*
CCCCCCCCn1c2c(c(=N)c3ccccc31)CCC2	-4	35*	7	21*	61*	.	22	28*	.	.	.	16	-2	NTR1 ag confirm=50*
CCOC(=O)C1CCN(C(=O)c2ccc(NS(=O)(=O)c3ccc4[nH]c(=O)[nH]c4c3)cc2)CC1	2	.	0	0	.	14	.	.	.	.	.	.	.
Cc1cc(Cl)n2c(nc3ccccc32)c1C#N	-20	45*	-3	23*	.	-4	52*	56*	.	.	.	86*	63*
CC(Oc1ccc(Br)cc1)C(=O)Nc1cc(S(=O)(=O)N2CCOCC2)ccc1N1CCCC1 (stereo not drawn)	0	.	-3	-7	1	9	.	.	.	.	.	.	.
CCc1noc(C)c1C(=O)N1CCN(S(=O)(=O)c2ccccc2C(F)(F)F)CC1	3	.	0	5	0	-2	.	.	.	.	.	.	.
O=C1c2cccc3c(N4CCCCC4)ccc(c23)C(=O)N1c1ccccc1O	11	28*	-2	52*	0	49*	26*	39*	32*	31	7	60*	66*
Nc1c(C(=O)Nc2ccccc2)sc2nc3c(c(-c4ccco4)c12)CCCC3	-11	19	2	9	0	13	.	.	.	.	.	.	.
CCCCNC(=O)CN1C(=O)c2cccc(N)c2C1=O	7	38*	-3	45*	.	38*	27*	48*	17	20	-2	45*	48*
COc1ccc2oc(=O)c(/C(C)=N/NC(=O)c3ccncc3)cc2c1	14	12	-3	0	.	5	.	.	.	.	.	.	.
Cc1cc(/C=C2\NC(=S)N(C)C2=O)ccc1N1CCCC1	2	23	-2	18	-4	16	.	.	.	.	.	.	.
Cc1nn(CC(=O)NCCCN2CCC(N3CCCCC3)CC2)c(=O)c2cc(-c3ccccc3)nn12	-1	.	-4	-12	-1	-3	.	.	.	.	.	.	.
Cc1cc(C(=O)Nc2ccc(N3CCCC3)c(Cl)c2)ccc1[N+](=O)[O-]	5	15	-1	1	6	15	.	.	.	.	.	.	.
N#C/C(=C/c1ccc(-c2ccc(S(N)(=O)=O)cc2)o1)c1nc2ccccc2s1	17	46*	-2	39*	-1	47*	46*	75*	46*	41	24*	71*	71*
Cc1nnc(N2CCCC(C(=O)Nc3cc(F)ccc3F)C2)c2nn(-c3ccccc3)c(C)c12 (stereo not drawn)	24	.	2	-2	35	-3	.	.	.	.	.	.	.
CCCN1C(=O)/C(=C/c2ccc(N3CCCC3)c(C)c2)NC1=S	14	37*	0	35*	-5	35*	37*	69*	26*	28	2	49*	55*
CC(=O)C1=NN(c2ccccc2)C(c2ccc3c(c2)OCO3)N1c1ccccc1 (stereo not drawn)	0	28*	-1	21*	0	20	17	36*	.	.	.	39*	49*
O=c1oc2cc(O)ccc2cc1-c1nc2c(s1)CCc1ccccc1-2	12	52*	6	44*	.	47*	69*	99*	67*	79*	2	72*	85*
CCCCNc1c2c3c(cccc3n(C)c1=O)C(=O)c1ccccc1-2	-17	41*	0	47*	-2	36*	26*	47*	26*	26	6	52*	58*
Nc1cc(=O)[nH]c2ncnn12	0	.	0	0	.	-6	.	.	.	.	.	.	.
Cc1ccc(NC2=Nc3ccccc3N3C2=Nc2c(c(C)nn2-c2ccccc2)C3c2ccc(O)c(O)c2)cc1 (stereo not drawn)	-2	51*	-2	66*	.	66*	53*	84*	59*	66*	4	74*	81*
Cn1c(=O)c(NCCc2ccccc2)c2c3c(cccc31)C(=O)c1ccccc1-2	2	39*	-1	38*	-4	37*	39*	64*	37*	38	-2	63*	71*
CC(=O)C1=C(C)NC(SCSc2ccccc2)=C(C#N)C1c1cccnc1 (stereo not drawn)	.	-6	.	.	6	.	.	.	.	.	.	.	.
Nc1ccc2c3c(cccc13)C(=O)N(c1ccccc1)C2=O	-18	25*	-2	31*	.	28*	18	39*	13	16	4	36*	42*
COc1ccc(-c2cc3nc(C)cc(N4CCN(C(=O)c5ccco5)CC4)n3n2)cc1	9	.	-1	5	.	3	.	.	.	.	.	.	.

Screening data (PubChem)
